ChEMBL document CHEMBL1124406 (J Med Chem, 1989)

How the values were obtained:
L1210 [1] = assay: Compound was measured for growth inhibition of L1210 cells in standard medium; assay type: functional, cell-based; conditions: Mus musculus
[2] = Inhibition of cell growth against WI-L2 cells; assay type: functional, cell-based; conditions: Homo sapiens, WIL2
Mus musculus [3] = species on record: Mus musculus; assay: Kinetic constant of compound was derived from purified Folyl-polyglutamate synthase from mouse liver
Outline: (§1)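 FPGS was partially purified from mouse liver, and the compounds were run as substrates. Km, Vmax and Vmax/Km came from the kinetic data. Vmax and Vmax/Km are expressed relative to aminopterin run in the same experiment. Each compound was tested in 2–3 experiments on different days.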

L1210 [4] = assay: Compound was measured for growth inhibition of L1210 cells in the presence of hypoxanthine; assay type: functional, cell-based; conditions: Mus musculus
Outline: (§2)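 Reversal test of an antifolate effect on L1210 cell growth in culture. The drug is given alongside one of three supplements: thymidine alone at 10 μM, hypoxanthine alone at 100 μM, or thymidine 10 μM plus hypoxanthine 100 μM together.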

Mus musculus [5] = species on record: Mus musculus; assay: Vmax of compound was derived from purified Folyl-polyglutamate synthase from mouse liver; outline: as §1
Dihydrofolate reductase = biological target: T1, Dihydrofolate reductase (Homo sapiens, UniProt P00374); assay: Compound was tested for its inhibitory activity against dihydrofolate reductase (DHFR), isolated from MTX-resistant WI-L2 cells; assay type: cell-based
T1 sequence (P00374 whole entry): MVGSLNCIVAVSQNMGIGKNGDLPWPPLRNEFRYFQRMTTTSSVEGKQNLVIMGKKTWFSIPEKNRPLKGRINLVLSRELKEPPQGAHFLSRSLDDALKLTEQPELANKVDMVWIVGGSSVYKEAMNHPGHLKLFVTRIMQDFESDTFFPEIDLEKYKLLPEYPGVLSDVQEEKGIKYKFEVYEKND

L1210 [6] = assay: Inhibition of cell growth against L1210 murine leukemia cells; assay type: functional, cell-based; conditions: Mus musculus
Mus musculus [7] = species on record: Mus musculus; assay: Ratio of Vmax and Km relative to AMT; outline: as §1
L1210 [8] = assay: Compound was measured for growth inhibition of L1210 cells in the presence of thymidine; assay type: functional, cell-based; conditions: Mus musculus; outline: as §2
L1210 [9] = assay: Compound was measured for growth inhibition of L1210 cells in the presence of thymidine plus hypoxanthine; assay type: functional, cell-based; conditions: Mus musculus; outline: as §2

Structure (SMILES) | IC50 (L1210 [1]) [nM] | IC50 [2] [nM] | Km (Mus musculus [3]) [µM] | IC50 (L1210 [4]) [nM] | Vmax (Mus musculus [5]) | IC50 (Dihydrofolate reductase) [nM] | IC50 (L1210 [6]) [nM] | Ratio (Mus musculus [7]) | IC50 (L1210 [8]) [nM] | IC50 (L1210 [9]) [nM]
Cc1nc(N)c2nc(CNc3ccc(C(=O)NC(CCC(=O)O)C(=O)O)cc3)cnc2n1 (centres undefined) | 42 | 28 | 31.7 | 160 | 0.77 | > 50000 | 42 | 0.6 | 130 | > 100000
Nc1ncnc2ncc(CNc3ccc(C(=O)NC(CCC(=O)O)C(=O)O)cc3)nc12 (centres undefined) | 82 | 81 | 26.4 | 260 | 0.87 |  | 82 | 0.74 | 160 | > 100000
Nc1nc(N)c2nc(CNc3ccc(C(=O)N[C@@H](CCC(=O)O)C(=O)O)cc3)cnc2n1 |  |  | 22.8 |  | 1 |  |  | 1 |  | 
CN(Cc1cnc2nc(N)nc(N)c2n1)c1ccc(C(=O)N[C@@H](CCC(=O)O)C(=O)O)cc1 [METHOTREXATE] |  | 13 |  |  |  |  | 9 |  |  | 
